Measured values gathered from unrelated publications.
Lines come from different studies, so protocols differ.
Target: cAMP-dependent protein kinase catalytic subunit beta (PRKACB, Homo sapiens, UniProt P22694)

The remaining binding of `CN(C)c1nccc(-c2cnn3ncccc23)n1` is reported as 76% (binding; competition with immobilised ligand; 1 µM).
For `O=C(NCCCN1CCOCC1)c1ccc(Nc2ncc(Cl)c(-c3ccc(Cl)s3)n2)cc1`, the remaining binding was 100% (binding; competition with immobilised ligand; 1 µM).
`c1cncc(-c2cccc(Nc3nccc(NC4CCCCC4)n3)c2)c1` has a remaining binding of 56% (binding; competition with immobilised ligand; 10 µM).
For `CCN1CCN(Cc2ccc(C(=O)Nc3ccc(C)c(Oc4ccc5c(c4)CC(=O)N5)c3)cc2C(F)(F)F)CC1`, the remaining binding was 80% (binding; competition with immobilised ligand; 1 µM).
`CC1CCCN1c1nccc(-c2cnn3ncccc23)n1` (stereo not drawn) has a remaining binding of 89% (binding; competition with immobilised ligand; 1 µM).
`FC(F)(F)Oc1cccc(-c2cnc3ccc(-c4ccncc4)nn23)c1` has a remaining binding of 98% (cell-free assay; competition with immobilised ligand; 5 µM).
The remaining binding of `CN(c1nccc(-c2cnn3ncccc23)n1)C1CC1` is reported as 99% (binding; 1 µM).
`O=C(c1ccc(Nc2nccc(-c3cc4ccccc4s3)n2)cc1)N1CCC(N2CCCC2)CC1` has a remaining binding of 100% (binding; competition with immobilised ligand; 1 µM).
For `CCCCN(CCCC)C(=O)CN1C[C@@H](c2cc(OC)c3c(c2)OCO3)[C@H](C(=O)O)[C@H]1CC(C)(C)CCC`, the remaining binding was 100% (cell-free assay; competition with immobilised ligand; 1 µM).
For `O=C(Nc1c[nH]nc1C(=O)NC1CCNCC1)c1cc(F)cc(F)c1`, the remaining binding was 100% (binding; competition with immobilised ligand; 1 µM).
For `COc1ccc2c(O[C@@H]3C[C@H]4C(=O)N[C@]5(C(=O)O)CC5/C=C\CCCCC[C@H](NC(=O)OC5CCCC5)C(=O)N4C3)cc(-c3csc(NC(=O)C(C)C)n3)nc2c1C` (stereo partly drawn), the remaining binding was 100% (cell-free assay; competition with immobilised ligand; 1 µM).
For `CN(C)c1nccc(-c2cnc3ncccn23)n1`, the remaining binding was 82% (binding; competition with immobilised ligand; 1 µM).
`Cc1nc(Cc2cccc(C(F)(F)F)c2)sc1-c1ccc(C(N)=O)nc1` gave a remaining binding of 92% (cell-free assay; competition with immobilised ligand; 1 µM).
`CNC(=O)[C@@H]1CC[C@@H](n2c(-c3ccc4cnccc4c3)nc3ccc(C(=O)NCc4cccc(C(N)=O)c4)cc32)C1` has a remaining binding of 100% (binding; competition with immobilised ligand; 1 µM).
`COc1ncc2cc3ccccc3nc2c1C#N` has a remaining binding of 97% (cell-free assay; competition with immobilised ligand; 5 µM).
For `CS(=O)(=O)N1CCCC(NC(=O)[C@H](CCC2CCCCC2)NC(=O)c2ccc(CNc3ncnc4c3nnn4-c3ccccc3)cc2)C1` (stereo partly drawn), the remaining binding was 92% (cell-free assay; competition with immobilised ligand; 0.1 µM).
The remaining binding of `O=C(c1ccc(Nc2ncc(Cl)c(-c3ccc(Cl)s3)n2)cc1)N1CCC(N2CCCC2)CC1` is reported as 100% (binding; competition with immobilised ligand; 1 µM).
The remaining binding of `CN(CCCC(F)(F)F)c1nccc(-c2cnn3ncccc23)n1` is reported as 100% (binding; competition with immobilised ligand; 1 µM).
With `NS(=O)(=O)c1cc(NC(=O)Cc2ccccc2)ccc1Oc1cccc(Cl)c1` the remaining binding was 100% (cell-free assay; competition with immobilised ligand; 1 µM).
`C[C@@H]1CCN(c2nccc(-c3cnn4ncccc34)n2)C1` gave a remaining binding of 72% (binding; competition with immobilised ligand; 1 µM).
`CNC(=O)Nc1ccc2c(c1)[C@@]1(CC2)OC(=O)N(CC(=O)N(Cc2ccc(F)cc2)[C@@H](C)C(F)(F)F)C1=O` has a remaining binding of 100% (cell-free assay; competition with immobilised ligand; 1 µM).
